Laboratory results: ChEMBL document CHEMBL1148549, “A novel class of potent influenza virus inhibitors: polysubstituted acylthiourea and its fused heterocycle derivatives” (Bioorg Med Chem Lett, 2006)

Legend:
[1] = test system: Influenza A virus; assay: Inhibitory activity against influenza A3/Beijing/30/95 ([…]) virus in MDCK cells; assay type: functional, organism-based
How it was run: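 MDCK cells in 96-well plates were infected with influenza ([…]) virus at 50 PFU/well and treated with serially diluted compound. IC50 was calculated from the dilution series and reported in µM as the mean of at least three independent experiments run on different days.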

[2] = test system: MDCK; assay: Cytotoxicity in MDCK cells using MTS assay; assay type: functional, cell-based; details: Canis lupus familiaris

| Structure (SMILES) | IC50 [1] [nM] | Activity [2] |
| --- | --- | --- |
| CC(C)(C)NC(=O)NC(=O)NC(=O)c1ccccc1 | > 20000 | Not toxic |
| COC(=O)NC(=S)NC(=O)NC(C)(C)C | 1830 | Not toxic |
| CC(C)(C)NC(=O)NC(=S)NC(=O)c1ccccc1 | 1790 | Not toxic |
| CCOc1cc(OCC)n2s/c(=N\C(=O)c3ccc(-c4ccc([N+](=O)[O-])cc4)o3)nc2n1 | 5250 | Not toxic |
| CCOc1cc(C)nc2n/c(=N/C(=O)c3ccc(-c4ccccc4Cl)o3)sn12 | 350 | Not toxic |
| Cc1cc(C)nc(NC(=O)NC(=O)c2c(F)cccc2F)n1 | > 20000 | Not toxic |
| CC(C)[C@H](C(=O)NC(=S)NC(=O)NC(C)(C)C)c1ccc(Cl)cc1 | 1350 | Not toxic |
| CC(C)(C)NC(=O)NC(=S)NC(=O)c1ccc(-c2ccccc2Cl)o1 | 1420 | Not toxic |
| COc1cc(C)nc(NC(=S)NC(=O)c2ccc(Cl)nc2)n1 | > 20000 | Not toxic |
| O=C(NC(=S)Nc1nc(Cl)cc(Cl)n1)c1ccc(-c2ccccc2Cl)o1 | 14500 | Not toxic |
| CC(C)(C)NC(=O)NC(=S)NC(=O)COc1ccc(Cl)cc1Cl | 1670 | Not toxic |
| CC(C)(C)NC(=O)NC(=S)NC(=O)c1ccc(-c2ccc([N+](=O)[O-])cc2)o1 | 1300 | Not toxic |
| COc1cc(Cl)nc(NC(=O)NC(=O)c2c(F)cccc2F)n1 | 15900 | Not toxic |
| COc1cc(Cl)nc(NC(=S)NC(=O)c2ccc(-c3ccccc3Cl)o2)n1 | 1290 | Not toxic |
| CC(C)C(C(=O)NC(=O)NC(=O)NC(C)(C)C)c1ccc(Cl)cc1 (configuration not stated) | 15500 | Not toxic |
| COc1cc(Cl)nc(NC(=S)NC(=O)c2ccc(Cl)nc2)n1 | > 20000 | Not toxic |
| CCOc1cc(OCC)nc(NC(=S)NC(=O)c2ccc(Cl)nc2)n1 | > 20000 | Not toxic |
| CC(C)(C)NC(=O)NC(=O)NC(=O)c1c(F)cccc1F | 14100 | Not toxic |
| Cc1cc(C)nc(NC(=S)NC(=O)c2cccnc2Cl)n1 | 7190 | Not toxic |
| Cc1cc(Cl)nc(NC(=O)NC(=O)c2c(F)cccc2F)n1 | > 20000 | Not toxic |
| CCOc1cc(C)nc(NC(=S)NC(=O)c2ccc(-c3ccc([N+](=O)[O-])cc3)o2)n1 | 11300 | Not toxic |
| COc1cc(C)nc(NC(=S)NC(=O)c2ccc(-c3ccccc3Cl)o2)n1 | > 20000 | Not toxic |
| CCOc1cc(C)nc(NC(=S)NC(=O)c2ccc(-c3ccccc3Cl)o2)n1 | 1650 | Not toxic |

| Structure (SMILES) | IC50 [1] [nM] | Activity [2] |
| --- | --- | --- |
| CCOc1cc(OCC)nc(NC(=S)NC(=O)c2ccc(-c3ccc([N+](=O)[O-])cc3)o2)n1 | > 20000 | Not toxic |
| COc1cc(OC)nc(NC(=S)NC(=O)c2cnc(Cl)c(Cl)c2)n1 | 18500 | Not toxic |
| CC(C)(C)NC(=O)NC(=S)NC(=O)c1c(F)cccc1F | 1430 | Not toxic |
| COc1cc(OC)nc(NC(=O)NC(=O)c2c(F)cccc2F)n1 | > 20000 | Not toxic |
| Cc1cc(O)nc(NC(=S)NC(=O)c2ccc(-c3ccc([N+](=O)[O-])cc3)o2)n1 | 360 | Not toxic |
| CC(C)(C)NC(=O)NC(=S)NC(=O)[C@H]1[C@@H](/C=C(\Cl)C(F)(F)F)C1(C)C | 510 | Not toxic |
| COc1cc(C)nc(NC(=S)NC(=O)c2ccc(-c3ccc([N+](=O)[O-])cc3)o2)n1 | 1220 | Not toxic |
| CCOc1cc(OCC)nc(NC(=S)NC(=O)c2ccc(-c3ccccc3Cl)o2)n1 | 80 | Not toxic |
| COc1cc(OC)n2s/c(=N\C(=O)c3cccnc3)nc2n1 | > 20000 | Not toxic |
| CCOc1cc(OCC)n2s/c(=N\C(=O)c3ccc(Cl)nc3)nc2n1 | 90 | Not toxic |
| COc1cc(Cl)nc2n/c(=N/C(=O)c3ccc(Cl)nc3)sn12 | 9320 | Not toxic |
| Cc1cc(O)nc(NC(=S)NC(=O)c2ccc(-c3ccccc3Cl)o2)n1 | 320 | Not toxic |
| COc1cc(OC)n2s/c(=N\C(=O)c3cccnc3Cl)nc2n1 | 2410 | Not toxic |
| CCOc1cc(Cl)nc(NC(=S)NC(=O)c2ccc(-c3ccccc3Cl)o2)n1 | > 20000 | Not toxic |
| COc1cc(OC)nc(NC(=S)NC(=O)c2cccnc2)n1 | > 20000 | Not toxic |
| CCOc1cc(OCC)nc(NC(=S)NC(=O)c2cccnc2Cl)n1 | > 20000 | Not toxic |
| CC(C)(C)NC(=O)NC(=S)NC(=O)[C@@H]1[C@@H](C=C(Cl)Cl)C1(C)C | 260 | Not toxic |
| COc1cc(Cl)nc(NC(=S)NC(=O)c2cccnc2Cl)n1 | 2590 | Not toxic |
| Cc1cc(=O)nc2nc(NC(=O)c3ccc(-c4ccc([N+](=O)[O-])cc4)o3)sn12 | 670 | Not toxic |
| Cc1cc(O)nc(NC(=S)NC(=O)c2ccc(Cl)nc2)n1 | 8580 | Not toxic |
| COc1cc(OC)nc(NC(=S)NC(=O)c2ccc(-c3ccccc3Cl)o2)n1 | 1770 | Not toxic |
| COc1cc(OC)nc(NC(=S)NC(=O)c2ccc(-c3ccc([N+](=O)[O-])cc3)o2)n1 | > 20000 | Not toxic |
| CCOc1cc(Cl)nc(NC(=S)NC(=O)c2cccnc2Cl)n1 | > 20000 | Not toxic |
